Source: ChEMBL document CHEMBL4706740, “Structure-Activity Study of Nitazoxanide Derivatives as Novel STAT3 Pathway Inhibitors” (ACS Med Chem Lett, 2021)
Calls of active or inactive are those of the source. The calls are words filed in the database; no cut-off is given here.

What was measured:
[1] = target: Signal transducer and activator of transcription 3 (Homo sapiens) (UniProt P40763); assay: Inhibition of STAT3 in human HeLa cells assessed as decrease in phosphorylation of STAT3 at Tyr705 after 1 hrs by Western blot analysis; assay type: cell-based; conditions: dose microM <=80, time 1.0 hrs
Chain of Signal transducer and activator of transcription 3 (Homo sapiens) (P40763 whole entry): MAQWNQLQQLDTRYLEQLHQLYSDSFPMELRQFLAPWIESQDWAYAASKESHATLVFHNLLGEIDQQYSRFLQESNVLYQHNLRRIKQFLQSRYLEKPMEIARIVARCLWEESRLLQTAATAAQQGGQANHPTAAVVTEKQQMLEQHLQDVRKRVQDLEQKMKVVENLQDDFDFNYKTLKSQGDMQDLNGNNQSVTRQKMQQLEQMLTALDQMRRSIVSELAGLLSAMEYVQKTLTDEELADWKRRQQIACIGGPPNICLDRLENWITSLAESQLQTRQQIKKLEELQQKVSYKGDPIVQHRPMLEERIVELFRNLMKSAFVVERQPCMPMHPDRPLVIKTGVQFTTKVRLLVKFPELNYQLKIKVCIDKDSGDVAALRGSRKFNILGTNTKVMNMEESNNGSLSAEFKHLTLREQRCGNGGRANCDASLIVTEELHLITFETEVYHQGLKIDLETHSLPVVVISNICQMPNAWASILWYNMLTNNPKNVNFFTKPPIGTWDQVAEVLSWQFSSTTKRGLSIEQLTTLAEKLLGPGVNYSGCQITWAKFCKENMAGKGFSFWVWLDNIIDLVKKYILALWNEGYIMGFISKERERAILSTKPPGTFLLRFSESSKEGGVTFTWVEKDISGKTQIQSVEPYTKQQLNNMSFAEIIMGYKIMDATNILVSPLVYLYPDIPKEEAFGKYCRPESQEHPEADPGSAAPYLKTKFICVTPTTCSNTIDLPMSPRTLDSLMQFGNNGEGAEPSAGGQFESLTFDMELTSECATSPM
Summary of the method: (§1)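 HeLa cells were treated with graded doses for 1 h or 24 h. Total cell lysates were immunoblotted with specific antibodies against p-STAT3 (Tyr705), p-STAT3 (Ser727) and total STAT3.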

[2] = target: Signal transducer and activator of transcription 3 (Homo sapiens) (UniProt P40763); assay: Inhibition of STAT3 in human HeLa cells assessed as decrease in phosphorylation of STAT3 at Tyr705 upto 80 uM measured 15 to 120 mins by Western blot analysis; assay type: cell-based; conditions: dose microM <=80, time lower […], time upper […]
Summary of the method: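 Time course in HeLa cells given 80 μM compound, sampled from 15 min onward through multiple hours; parallel runs at 20 and 40 μM. Total cell lysates Western blotted for p-STAT3 (Tyr705), p-STAT3 (Ser727) and total STAT3.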

[3] = target: Signal transducer and activator of transcription 3 (Homo sapiens) (UniProt P40763); assay: Inhibition of STAT3 in human HeLa cells assessed as decrease in phosphorylation of STAT3 at Ser727 after 24 hrs by western blot analysis; assay type: cell-based; conditions: dose microM <=80, time […]; summary of the method: as §1
[4] = target: Signal transducer and activator of transcription 3 (Homo sapiens) (UniProt P40763); assay: Inhibition of STAT3 transcriptional activity in human HeLa cells assessed as downregulation of cyclin D1 expression upto 80 uM after 24 hrs by western blot analysis; assay type: cell-based; conditions: dose microM <=80, time […]
Summary of the method: (§2)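 HeLa cells treated 24 h with a concentration series. Total cell lysates probed by Western blot with specific antibodies for the STAT3 target gene products cyclin D1, c-Myc and survivin.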

[5] = target: Signal transducer and activator of transcription 3 (Homo sapiens) (UniProt P40763); assay: Inhibition of STAT3 transcriptional activity in human HeLa cells assessed as downregulation of c-Myc expression upto 80 uM after 24 hrs by western blot analysis; assay type: cell-based; conditions: dose microM <=80, time […]; summary of the method: as §2
[6] = target: Signal transducer and activator of transcription 3 (Homo sapiens) (UniProt P40763); assay: Inhibition of STAT3 transcriptional activity in human HeLa cells assessed as downregulation of survivin expression upto 80 uM after 24 hrs by western blot analysis; assay type: cell-based; conditions: dose microM <=80, time […]; summary of the method: as §2
HeLa [7] = assay: Induction of cell cycle arrest in human HeLa cells assessed as accumulation at G0/G1 phase at 20 uM measured after 24 hrs by flow cytometry analysis (reference value: 54.16%); assay type: functional
HeLa [8] = assay: Induction of cell cycle arrest in human HeLa cells assessed as accumulation at S phase at 20 uM measured after 24 hrs by flow cytometry analysis (reference value: 34.04%); assay type: functional
HeLa [9] = assay: Induction of cell cycle arrest in human HeLa cells assessed as accumulation at G2/M phase at 10 uM measured after 24 hrs by flow cytometry analysis (reference value: 11.81%); assay type: functional
HeLa [10] = assay: Induction of cell cycle arrest in human HeLa cells assessed as accumulation at G2/M phase at 20 uM measured after 24 hrs by flow cytometry analysis (reference value: 11.81%); assay type: functional
HeLa [11] = assay: Induction of apoptosis in human HeLa cells assessed as viable cells at 10 uM incubated for 24 hrs by Annexin V-FITC/PI staining based flow cytometry (reference value: 92.45%); assay type: functional; conditions: read-out: Activity
HeLa [12] = assay: Induction of apoptosis in human HeLa cells assessed as viable cells at 20 uM incubated for 24 hrs by Annexin V-FITC/PI staining based flow cytometry (reference value: 92.45%); assay type: functional; conditions: read-out: Activity
HeLa [13] = assay: Induction of apoptosis in human HeLa cells assessed as viable cells at 40 uM incubated for 24 hrs by Annexin V-FITC/PI staining based flow cytometry (reference value: 92.45%); assay type: functional; conditions: read-out: Activity
HeLa [14] = assay: Induction of apoptosis in human HeLa cells assessed as early apoptotic cells at 10 uM incubated for 24 hrs by Annexin V-FITC/PI staining based flow cytometry (reference value: 2.84%); assay type: functional
HeLa [15] = assay: Induction of apoptosis in human HeLa cells assessed as early apoptotic cells at 20 uM incubated for 24 hrs by Annexin V-FITC/PI staining based flow cytometry (reference value: 2.84%); assay type: functional
HeLa [16] = assay: Induction of apoptosis in human HeLa cells assessed as early apoptotic cells at 40 uM incubated for 24 hrs by Annexin V-FITC/PI staining based flow cytometry (reference value: 2.84%); assay type: functional
[17] = Cytotoxicity against human HEK 293T cells assessed as cell growth inhibition at 50 uM measured after 48 hrs by MTT assay; assay type: cell-based
[18] = Cytotoxicity against human HEK 293T cells assessed as cell growth inhibition at 10 uM measured after 48 hrs by MTT assay; assay type: cell-based
HeLa [19] = assay: Antiproliferative activity against human HeLa cells assessed as cell growth inhibition measured after 48 hrs by MTT assay; assay type: functional, cell-based
Summary of the method: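 Growth was read by MTT assay, and IC50 was taken from the dose–response curve. Values are averages of three independent experiments.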

A549 = assay: Antiproliferative activity against human A549 cells assessed as cell growth inhibition measured after 48 hrs by MTT assay; assay type: functional, cell-based; conditions: A549, 48 h
PC-3 = assay: Antiproliferative activity against human PC3 cells assessed as cell growth inhibition measured after 48 hrs by MTT assay; assay type: functional, cell-based; conditions: PC-3, 48 h
[20] = Half life in Sprague-Dawley rat at 25 mg/kg, IG; assay type: ADME, organism-based; conditions: in vivo, po
Summary of the method: (§3)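 Rats, n = 3 per group, received a single dose either intragastrically (25 mg/kg) or intravenously (5 mg/kg). Plasma concentration–time curves were used to derive t1/2α, t1/2β, Vd/F, CL/F, AUC0–∞, Tmax and Cmax. Absolute oral bioavailability was calculated from the ig and iv data.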

[21] = Elimination Half life in Sprague-Dawley rat at 25 mg/kg, IG; assay type: ADME, organism-based; conditions: in vivo, po, read-out: beta t1/2 (converted); summary of the method: as §3
[22] = Elimination Half life in Sprague-Dawley rat at 5 mg/kg, iv; assay type: ADME, organism-based; conditions: in vivo, read-out: beta t1/2 (converted); summary of the method: as §3
[23] = Apparent clearance in Sprague-Dawley rat at 5 mg/kg, iv; assay type: ADME, organism-based; conditions: in vivo, read-out: CL(app) (converted); summary of the method: as §3
[24] = AUC (0 to infinity) in Sprague-Dawley rat at 25 mg/kg, IG; assay type: ADME, organism-based; design: route […], time infinity, dose 25 mg/kg; conditions: in vivo, po; summary of the method: as §3
[25] = AUC (0 to infinity) in Sprague-Dawley rat at 5 mg/kg, iv; assay type: ADME, organism-based; design: route intravenous, time infinity, dose 5 mg/kg; conditions: in vivo; summary of the method: as §3
[26] = Tmax in Sprague-Dawley rat at 25 mg/kg, IG; assay type: ADME, organism-based; conditions: in vivo, po
[27] = Cmax in Sprague-Dawley rat at 25 mg/kg, IG; assay type: ADME, organism-based; design: route […], dose 25 mg/kg; conditions: in vivo, po; summary of the method: as §3
[28] = target: Proto-oncogene tyrosine-protein kinase Src (Homo sapiens) (UniProt P12931); assay: Inhibition of Src phosphorylation at Tyr416 in human Hela cells upto 80 uM after 24 hrs by Western blot analysis; assay type: cell-based; conditions: dose microM <=80, time […]
Chain of Proto-oncogene tyrosine-protein kinase Src (Homo sapiens) (P12931 2-536 limits assumed): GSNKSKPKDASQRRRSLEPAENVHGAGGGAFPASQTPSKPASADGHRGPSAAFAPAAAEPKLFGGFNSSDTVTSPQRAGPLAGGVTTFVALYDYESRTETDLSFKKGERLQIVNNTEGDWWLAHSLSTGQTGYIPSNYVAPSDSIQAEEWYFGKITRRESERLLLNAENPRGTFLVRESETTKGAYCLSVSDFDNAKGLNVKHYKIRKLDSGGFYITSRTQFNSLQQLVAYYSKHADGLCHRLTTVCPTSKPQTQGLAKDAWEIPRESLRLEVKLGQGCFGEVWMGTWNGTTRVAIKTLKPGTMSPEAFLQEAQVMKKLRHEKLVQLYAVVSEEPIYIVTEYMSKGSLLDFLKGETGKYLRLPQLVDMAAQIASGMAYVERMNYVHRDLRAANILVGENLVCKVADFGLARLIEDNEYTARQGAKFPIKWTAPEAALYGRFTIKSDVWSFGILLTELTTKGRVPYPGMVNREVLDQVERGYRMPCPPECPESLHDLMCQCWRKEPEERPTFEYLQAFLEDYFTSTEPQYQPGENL

[29] = target: Tyrosine-protein kinase JAK2 (Homo sapiens) (UniProt O60674); assay: Inhibition of Jak2 phosphorylation at Tyr1007/1008 in human Hela cells upto 80 uM after 24 hrs by Western blot analysis; assay type: cell-based; conditions: dose microM <=80, time […]
Chain of Tyrosine-protein kinase JAK2 (Homo sapiens) (O60674 whole entry): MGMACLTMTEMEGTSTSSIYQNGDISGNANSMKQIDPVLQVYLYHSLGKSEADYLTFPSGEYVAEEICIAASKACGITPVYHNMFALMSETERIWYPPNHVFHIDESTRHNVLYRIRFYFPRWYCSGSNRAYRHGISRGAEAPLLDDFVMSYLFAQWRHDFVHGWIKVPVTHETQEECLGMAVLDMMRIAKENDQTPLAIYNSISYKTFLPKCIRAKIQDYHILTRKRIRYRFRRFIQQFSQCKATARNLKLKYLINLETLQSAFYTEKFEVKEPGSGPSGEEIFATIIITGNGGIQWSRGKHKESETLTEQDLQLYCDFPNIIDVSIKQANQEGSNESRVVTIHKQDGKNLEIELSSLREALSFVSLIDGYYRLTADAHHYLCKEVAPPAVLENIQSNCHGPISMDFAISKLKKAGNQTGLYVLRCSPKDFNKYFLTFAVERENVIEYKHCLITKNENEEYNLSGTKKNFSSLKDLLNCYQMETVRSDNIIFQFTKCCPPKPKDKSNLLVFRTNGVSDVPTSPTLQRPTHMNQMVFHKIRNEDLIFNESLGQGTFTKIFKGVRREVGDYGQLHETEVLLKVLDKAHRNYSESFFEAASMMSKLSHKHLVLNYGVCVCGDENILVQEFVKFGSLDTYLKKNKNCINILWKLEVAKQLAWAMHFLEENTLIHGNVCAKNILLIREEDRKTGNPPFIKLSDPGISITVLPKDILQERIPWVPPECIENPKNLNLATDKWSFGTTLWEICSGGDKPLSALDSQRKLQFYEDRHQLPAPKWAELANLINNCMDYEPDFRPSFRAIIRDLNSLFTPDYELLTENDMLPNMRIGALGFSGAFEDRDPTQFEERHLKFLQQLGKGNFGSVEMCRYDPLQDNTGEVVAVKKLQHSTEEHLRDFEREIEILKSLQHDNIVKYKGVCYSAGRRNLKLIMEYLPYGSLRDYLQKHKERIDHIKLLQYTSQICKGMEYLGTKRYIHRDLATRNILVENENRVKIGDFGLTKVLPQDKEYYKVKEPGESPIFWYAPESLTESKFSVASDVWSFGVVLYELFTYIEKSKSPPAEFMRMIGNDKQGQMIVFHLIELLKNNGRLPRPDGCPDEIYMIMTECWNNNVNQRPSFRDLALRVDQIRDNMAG

[30] = target: Signal transducer and activator of transcription 3 (Homo sapiens) (UniProt P40763); assay: Binding affinity to GST-tagged human STAT3 using 5-carboxyfluorescein labelled peptide incubated for 1 hr by fluorescence polarization assay
[31] = target: Signal transducer and activator of transcription 3 (Homo sapiens) (UniProt P40763); assay: Inhibition of STAT3 in human Hela cell lysate assessed as inhibition of protein and DNA interaction upto 200 uM incubated 30 mins by electrophoretic mobility shift assay; assay type: subcellular; conditions: dose microM <=200, time 30.0 min
[32] = target: Signal transducer and activator of transcription 3 (Homo sapiens) (UniProt P40763); assay: Inhibition of STAT3 in human Hela cell lysate assessed as inhibition of protein and DNA interaction upto 100 uM cells preincubated 1 hr by electrophoretic mobility shift assay; assay type: subcellular; conditions: dose microM <=100, time 1.0 hrs

What does the source list for `CC(=O)Oc1ccccc1C(=O)Nc1ncc([N+](=O)[O-])s1` [NITAZOXANIDE]?
inhibition [1]: Dose-dependent effect; inhibition [2]: inactive; inhibition [3]: Dose-dependent effect; inhibition [4]: Dose-dependent effect; inhibition [5]: Dose-dependent effect; inhibition [6]: Dose-dependent effect; Activity (HeLa [7]): 69.88%; Activity (HeLa [8]): 21.84%; Activity (HeLa [9]): 9.59%; Activity (HeLa [10]): 8.27%; viability at 10 µM (HeLa [11]): 92.3%; viability at 20 µM (HeLa [12]): 84.1%; viability at 40 µM (HeLa [13]): 77.3%; Activity (HeLa [14]): 2.34%; Activity (HeLa [15]): 4.49%; Activity (HeLa [16]): 7.48%; inhibition at 48 h, 50 µM [17]: 24.4%; inhibition at 48 h, 10 µM [18]: -3.3%; IC50 (HeLa [19]): 35 µM; IC50 (A549): > 50 µM; IC50 (PC-3): 44.7 µM; half-life [20]: 36 min; half-life [21]: 48 min; half-life [22]: 18 min; clearance [23]: 8.33 mL/min/kg; AUC(0-inf) [24]: 3200 ng·h/mL; AUC(0-inf) [25]: 11200 ng·h/mL; Tmax [26]: 2 h; Cmax [27]: 1000 ng/mL; inhibition [28]: inactive; inhibition [29]: inactive; Activity [30]: inactive; inhibition [31]: inactive; inhibition [32]: inactive
